# Source: ChEMBL document CHEMBL3588772, “Synthesis, anti-mycobacterial activity and DNA sequence-selectivity of a library of biaryl-motifs containing polyamides” (Bioorg Med Chem, 2015)
# System: Mycobacterium tuberculosis
# Experiment: Antimycobacterial activity against Mycobacterium bovis BCG after 7 days
# Assay type: functional
# Conditions: variant bovis BCG, 168 h
# Method in brief: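 HT-SPOTi agar growth inhibition in 96-well format. Serially diluted DMSO solutions were mixed into Middlebrook 7H10 agar (kept at 55 °C) with 0.05% glycerol and 10% OADC. Controls were DMSO-only wells and isoniazid. Each well received 2×10³ CFU of culture (pre-grown rolling at 2 rpm or standing, 37 °C). Plates ran 7 days at 37 °C. MIC = lowest concentration with no visible growth.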
row,Compound,MIC [µg/mL]
1,CC(=O)Nc1ccc(-c2csc(C(=O)Nc3cc(C(=O)Nc4cc(C(=O)NCCCN(C)C)n(C)c4)n(C)c3)c2)cc1,125
2,CC(=O)Nc1ccc(-c2ccc(C(=O)Nc3cc(C(=O)Nc4cc(C(=O)NCCCN(C)C)n(C)c4)n(C)c3)o2)cc1,125
3,CC(=O)Nc1cccc(-c2ccc(C(=O)Nc3cc(C(=O)Nc4cc(C(=O)NCCCN(C)C)n(C)c4)n(C)c3)o2)c1,125
4,CC(=O)Nc1ccc(-c2cc(C(=O)Nc3cc(C(=O)Nc4cc(C(=O)NCCCN(C)C)n(C)c4)n(C)c3)n(C)c2)cc1,125
5,Cc1nc(-c2ccsc2)sc1C(=O)Nc1cc(C(=O)Nc2cc(C(=O)NCCCN(C)C)n(C)c2)n(C)c1,125
6,Cc1nc(-c2cnn(C)c2)sc1C(=O)Nc1cc(C(=O)Nc2cc(C(=O)NCCCN(C)C)n(C)c2)n(C)c1,62.5
7,NNC(=O)c1ccncc1 [ISONIAZID],0.05
8,CO[C@H]1/C=C/O[C@@]2(C)Oc3c(C)c(O)c4c(O)c(c(/C=N/N5CCN(C)CC5)c(O)c4c3C2=O)NC(=O)/C(C)=C\C=C\[C@H](C)[C@H](O)[C@@H](C)[C@@H](O)[C@@H](C)[C@H](OC(C)=O)[C@@H]1C [RIFAMPIN],0.05
9,Cn1cc(NC(=O)c2cc(NC(=O)c3cc(NC=O)cn3C)cn2C)cc1C(=O)NCCC(=N)N [STALLIMYCIN],1.95
